This is an account of results in ChEMBL document CHEMBL1127349, “6,7,8,9-Tetrahydro-N,N-di-n-propyl-3H-benzindol-8-amines. Derivatives as potent and orally active serotonin 5-HT1A receptor agonists” (J Med Chem, 1994).

Data set [1] has as its system Rattus norvegicus. Nature of the data set: Motor activity was measured by motility testing on injecting the compound subcutaneously into rats at the dose of 0.02 umol/kg (1a) and 3.5 umol/kg (1b).
A short description of data set [2]: Half life in plasma after administration of 2 umol/kg dose perorally. The class given is ADME, organism-based. The note with it: po.
The species named for data set [3] is Rattus norvegicus. As to the kind of experiment: The concentration yielding a half maximal decrease of the 5-HTP was determined in rat brain hemispheres. The class given is functional. The method in brief:
(§1)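 Reserpine-pretreated (5 mg/kg sc, 18 h) male Sprague-Dawley rats, 200–300 g; compounds in saline given sc. DOPA and 5-HTP in limbic system, striatum and hemispheres measured by HPLC with electrochemical detection. Dose–response curves of 4–6 doses (n = 4) per area, fitted to variable-slope sigmoid on log data to give ED50.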

The species named for data set [4] is Rattus norvegicus. Nature of the data set: The concentration yielding a half maximal decrease of the 5-HTP was determined in rat limbic system. The class given is functional. In a few lines:
as §1

For data set [5], the system named is Rattus norvegicus. As to the kind of experiment: The concentration yielding a half maximal decrease of the DOPA was determined in rat brain striatum; inactive at 3.1 umol/kg. The class given is functional, organism-based.
Data set [6] can be described thus: Bioavailability in rats after 5 mg/kg (i.v.) and 40 mg/kg (p.o.) administration. The class given is ADME, organism-based. The note with it: rat, in vivo, po. In a few lines: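 Male Sprague-Dawley rats; oral group starved 18 h, compared with iv dosing. Blood sampled up to 12 h, levels by GC/MS. Absolute oral availability F (po/iv) from ratio of AUCs of blood concentration–time curves, po n = 5, iv n = 3.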

Data set [7] has as its system Rattus norvegicus. Nature of the data set: The concentration yielding a half maximal decrease of the DOPA was determined in rat limbic system; inactive at 3.1 umol/kg. The class given is functional, organism-based.
For the next data set, the target named is D(2) dopamine receptor (Rattus norvegicus, UniProt P61169). Nature of the data set: Displacement of the radioligand [3H]spiperone from D2 receptor. The method in brief:
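Rat striatal membranes in 50 mM potassium phosphate buffer, incubated with 0.5 nM [3H]spiperone (3 mg tissue) 10 min at 37 °C. Nonspecific binding defined with 10 μM 6,7-ADTN. IC50 converted to Ki by Cheng–Prusoff; 3–7 experiments, each concentration in triplicate.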

Data set [8] in a line: Maximum concentration in plasma after administration of 2 umol/kg dose intravenously. In kind it is ADME, organism-based. The arrangement: dose 2 umol/kg, route intravenous. The note with it: iv.
A short description of data set [9]: Time taken to reach maximum concentration after administration of 10 umol/kg dose perorally. In kind it is ADME, organism-based. The note with it: in vivo, po. In a few lines:
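Male Sprague-Dawley rats, starved 18 h for the oral arm, dosed iv or po. Blood sampled at intervals up to 12 h. Compound measured by GC/mass spectrometry against an internal standard, with a standard curve over 2–1000 pmol/mL in blank blood. tmax read from concentration–time curves, n = 4–6.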

The test system of data set [10] is Rattus norvegicus. Nature of the data set: Ratio of the 5HTP-accumulation decrease in limbic regions of oral to that of sc administration. The class given is functional, Limbic system. The method in brief: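 Ratio of ED50 for decrease of limbic 5-HTP accumulation after oral versus sc dosing in reserpine-pretreated rats; 5-HTP measured by HPLC with electrochemical detection.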

Data set [11] relates to Rattus norvegicus. As to the kind of experiment: The concentration yielding a half maximal decrease of the DOPA was determined in rat brain hemispheres; inactive at 3.1 umol/kg. In kind it is functional, organism-based. In a few lines:
as §1

Data set [12] is described as follows: Area under the curve after intravenous administration at a dose of 2 umol/kg. The class given is ADME. The note with it: in vivo.
Data set [13] is filed under the species Rattus norvegicus. As to the kind of experiment: Log concentration to inhibit 5-HTP accumulation was determined in rat brain striatum. In kind it is functional. The method in brief: as §1
For data set [14], the species on record is Rattus norvegicus. As to the kind of experiment: Log concentration to inhibit 5-HTP accumulation was determined in rat limbic system. The class given is functional. In a few lines: as §1
Data set [15] can be described thus: Time taken to reach maximum concentration after administration of 2 umol/kg dose intravenously. The class given is ADME, organism-based. The note with it: in vivo, iv.
The species entered for data set [16] is Rattus norvegicus. As to the kind of experiment: The concentration yielding a half maximal decrease of the 5-HTP was determined in rat brain striatum. The class given is functional. The method in brief: as §1
For data set [17], the species on record is Rattus norvegicus. Nature of the data set: Log concentration to inhibit 5-HTP accumulation was determined in rat brain hemispheres. In kind it is functional. The method in brief:
as §1

Data set [18] is described as follows: Maximum concentration in plasma after administration of 10 umol/kg dose perorally. The class given is ADME, organism-based. The note with it: po. Also on record: dose 10 umol/kg, route oral. In a few lines:
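Male Sprague-Dawley rats starved 18 h, dosed orally. Blood samples over up to 12 h, drug quantified by GC/MS against internal standard (2–1000 pmol/mL standard curve). Cmax read from concentration–time curve; SEM, n = 4–6.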

In data set [19] the test system is Rattus norvegicus. Nature of the data set: The concentration yielding a half maximal decrease of the 5-HTP was determined in rat brain striatum; inactive at 11 umol/kg. In kind it is functional, organism-based. In a few lines:
as §1

Data set [20] has as its system Rattus norvegicus. Nature of the data set: The concentration yielding a half maximal decrease of the 5-HTP was determined in rat brain hemispheres; inactive at 11 umol/kg. The class given is functional, organism-based. The method in brief:
as §1

The test system of data set [21] is Rattus norvegicus. Nature of the data set: The concentration yielding a half maximal decrease of the 5-HTP was determined in rat limbic system; inactive at 11 umol/kg. In kind it is functional, organism-based. The method in brief: as §1
The test system of data set [22] is Rattus norvegicus. As to the kind of experiment: The concentration yielding a half maximal decrease of the DOPA was determined in rat brain hemispheres; inactive at 11 umol/kg. In kind it is functional, organism-based. In a few lines:
as §1

Data set [23] is filed under the species Rattus norvegicus. As to the kind of experiment: The concentration yielding a half maximal decrease of the DOPA was determined in rat brain striatum. pED50 values in parenthesis. The class given is functional.
The species entered for data set [24] is Rattus norvegicus. As to the kind of experiment: The concentration yielding a half maximal decrease of the DOPA was determined in rat limbic system. pED50 values in parenthesis. The class given is functional.

SMILES strings stand for the structures. The source made the active and inactive calls. No cut-off for these calls is given here.

Chain of D(2) dopamine receptor (P61169 whole entry): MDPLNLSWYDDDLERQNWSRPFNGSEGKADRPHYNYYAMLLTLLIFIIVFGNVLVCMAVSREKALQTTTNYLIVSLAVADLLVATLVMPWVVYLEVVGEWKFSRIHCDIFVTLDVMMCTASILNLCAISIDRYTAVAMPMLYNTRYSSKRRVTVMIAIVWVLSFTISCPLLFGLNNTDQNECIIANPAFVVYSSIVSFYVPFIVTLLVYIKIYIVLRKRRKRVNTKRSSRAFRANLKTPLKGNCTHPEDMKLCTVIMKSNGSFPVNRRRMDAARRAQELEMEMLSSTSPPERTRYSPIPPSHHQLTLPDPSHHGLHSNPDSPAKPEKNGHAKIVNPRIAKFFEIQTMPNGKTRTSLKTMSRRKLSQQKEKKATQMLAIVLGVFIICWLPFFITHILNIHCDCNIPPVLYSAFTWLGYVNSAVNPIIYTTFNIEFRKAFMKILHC

Molecule `CCCN(CCC)[C@@H]1CCc2ccc3[nH]cc(C=O)c3c2C1` returned a Counts/30 min in the data set with Rattus norvegicus [1] of 162. In data set [2], this molecule gave a half-life of 1.5 h. The ED50 is 0.45 µmol/kg in the data set filed under Rattus norvegicus [3], 0.072 µmol/kg in the data set listed under Rattus norvegicus [4], 15% in the data set on Rattus norvegicus [10] and 0.12 µmol/kg in the data set filed under Rattus norvegicus [16]. For the same molecule, the ED50 result in the data set on Rattus norvegicus [5], in the data set on Rattus norvegicus [7] and with Rattus norvegicus [11] was “inactive” each time. In data set [6], this molecule showed a bioavailability of 46%. The molecule further registered a Ki on D(2) dopamine receptor of 382 nM. Besides, the results for the Cmax in [8] and in data set [18] were 712 nM and 108 nM, respectively. The values for the Tmax in data set [9] and in data set [15] were 2.5 h and 2 min, respectively. Moreover, the AUC in [12] came out at 431 pM/kg. For the same molecule, the figures for the pED50 in the data set filed under Rattus norvegicus [13], in the data set filed under Rattus norvegicus [14] and in the data set filed under Rattus norvegicus [17] were 6.91, 7.14 and 6.34, respectively.

For `CCCN(CCC)C1CCc2ccc(O)cc2C1` (stereo unspecified), the ED50 entry in the data set on Rattus norvegicus [19], with Rattus norvegicus [20], with Rattus norvegicus [21] and in the data set on Rattus norvegicus [22] was “inactive” throughout. Moreover, in the data set on Rattus norvegicus [1], the Counts/30 min is on record as 170. Besides, the ED50 in the data set filed under Rattus norvegicus [23] is 0.03 µmol/kg; in the data set listed under Rattus norvegicus [24], 0.027 µmol/kg.
